# In publication PMC6161044 (ACS Central Science, 2018):
# Where “and” joins values, the source holds several entries; their conditions need not be identical. Equal values may be shown once. Ends that are not written are not given here. Peptide text beside a SMILES is read from it. * marks the point of attachment. αGalNAc = CC(=O)N[C@@H]1[C@@H](O)[C@@H](O)[C@@H](CO)O[C@@H]1*
# Legend:
# [1] = biological target: GalNAc-T4 Lectin Flexible Loop (LFL) deletion/mutant (P463DNNP467 to GGG) (Homo sapiens, UniProt Q8N4A0, DEL463-464/N465G/N466G/P467G); assay: Transferase assay and kinetics, LFL mutant; type: biochemical; conditions: for UDP-GalNAc Hydrolysis %: LFL deletion/mutant, Sephadex G10 chromatography (Figure S8)
# Summary of the method: (§1)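 Enzyme construct residues 36–578, wild-type or site-directed mutants. Reaction: 75 mM Na cacodylate pH 6.5, 1 mM 2-mercaptoethanol, 10 mM MnCl2, 0.25 mM UDP-[3H]GalNAc, 0.004–1.4 mM (glyco)peptide and 0.02–0.2 μM enzyme, at 37 °C for 10–180 min (≤30% donor used). EDTA quench, Dowex, then Sephadex G10 to separate transfer from hydrolysis. Rates hydrolysis-corrected, 2–5 repeats; Km, Vmax and Ki from Michaelis–Menten ± substrate-inhibition fits.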
# GalNAc-T4 wild-type [2] = biological target: T1, GalNAc-T4 wild-type (Homo sapiens, UniProt Q8N4A0); conditions: cited from earlier work
# GalNAc-T4 [3] = biological target: T2, GalNAc-T4 (Homo sapiens, UniProt Q8N4A0); conditions: in presence of GalNAc-T4, UDP, MnCl2; cited from earlier work
# [4] = biological target: GalNAc-T4 Catalytic Mutant (T283S-Q285A) (Homo sapiens, UniProt Q8N4A0, Q285A/T283S); assay: Transferase assay and kinetics, catalytic mutant; type: biochemical
# [5] = biological target: GalNAc-T4 Catalytic/LFL Mutant (T283S-Q285A-D464A) (Homo sapiens, UniProt Q8N4A0, D464A/Q285A/T283S); assay: Transferase assay and kinetics, catalytic/LFL mutant; type: biochemical
# Summary of the method: as §1
# [6] = biological target: GalNAc-T4 Lectin Mutant (D459H) (Homo sapiens, UniProt Q8N4A0, D459H); assay: Transferase assay and kinetics, lectin mutant; type: biochemical; conditions: for UDP-GalNAc Hydrolysis %: Sephadex G10 chromatography (Figure S8)
# Summary of the method: as §1
# GalNAc-T4 [7] = biological target: T2, GalNAc-T4; assay: Surface plasmon resonance binding to GalNAc-T4; conditions: wild-type
# Summary of the method: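 SPR binding of glycopeptide substrate to wild-type enzyme, run with excess UDP and MnCl2 present; Kd obtained by fitting the binding data.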
# GalNAc-T4 wild-type [8] = biological target: T1, GalNAc-T4 wild-type; assay: Transferase assay and kinetics, wild-type GalNAc-T4; type: biochemical; conditions: for Activity relative to glycopeptides 4 and 5 (fold higher): from Figure 1a
# Summary of the method: as §1
# GalNAc-T4 [9] = biological target: T2, GalNAc-T4; assay: STD-NMR epitope mapping with GalNAc-T4; type: binding; conditions: ~877 μM glycopeptide, 13.5 μM GalNAc-T4, 75 μM UDP, 75 μM MnCl2, 298 K
# [10] = biological target: catalytic domain mutant of GalNAc-T4 (T283S-Q285A) (Homo sapiens, UniProt Q8N4A0, Q285A/T283S); assay: Surface plasmon resonance binding to GalNAc-T4 catalytic mutant; conditions: T283S/Q285A catalytic mutant (Figure S11)
# GalNAc-T4 [11] = biological target: T2, GalNAc-T4; conditions: wild-type GalNAc-T4, excess UDP and MnCl2; saturation not achieved; cited from earlier work
# [12] = biological target: GalNAc-T4 (polypeptide GalNAc-transferase 4), wild type, residues 36-578 (human, UniProt Q8N4A0 36-578); assay: SPR
# [13] = biological target: GalNAc-T4 catalytic mutant (T283S, Q285A), residues 36-578 (human, UniProt Q8N4A0 36-578, T283S | Q285A); assay: SPR
molecule,measurement,setting,value
GAGAGAGTTPGPG [compound 1],UDP-GalNAc Hydrolysis %,[1],~90%
same,Glycosylation by GalNAc-T4 (in words),GalNAc-T4 wild-type [2],imperceptibly glycosylated
same,STD-NMR enhancements (in words),GalNAc-T4 [3],No significant STD enhancements
GAGAGAGT*TPGPG [compound 4],Catalytic activity (Vmax) as fraction of wt GalNAc-T4 activity,[4],1/3
same,Km relative to wt (fold higher),[4],~2 fold
same,Apparent activity and Vmax as fraction of the values for the catalytic and LFL mutants,[5],1/4
same,UDP-GalNAc Hydrolysis %,[1],~50%
same,Reduction in catalytic efficiency compared to wt GalNAc-T4,[1]; LFL mutant,~50%
same,Catalytic efficiency relative to wt transferase (fold higher),[6],~2 fold
same,Vmax relative to wt transferase (fold higher),[6],~2 fold
AGAGTTPGPGAGAT*GA [compound 2],UDP-GalNAc Hydrolysis %,[1],~90%
same,Glycosylation by GalNAc-T4 (in words),GalNAc-T4 wild-type [2],imperceptibly glycosylated
CC(=O)N[C@H]1[C@@H](O[C@H](C)[C@H](NC(=O)CNC(=O)[C@H](C)NC(=O)CNC(=O)[C@H](C)NC(=O)CNC(=O)[C@H](C)NC(=O)CNC(=O)[C@@H](NC(=O)[C@H](C)NC(=O)CN)[C@@H](C)O[C@H]2O[C@H](CO)[C@H](O)[C@H](O)[C@H]2NC(C)=O)C(=O)N[C@H](C(=O)N2CCC[C@H]2C(=O)NCC(=O)N2CCC[C@H]2C(=O)NCC(N)=O)[C@@H](C)O)O[C@H](CO)[C@H](O)[C@@H]1O [compound 6] (H-GAT(αGalNAc)GAGAGAGT(αGalNAc)TPGPG-NH2; N-terminus and C-terminus assumed),Catalytic efficiency Vmax/Km as fraction of wt,[4],about 1/2
same,Initial Vmax relative to wt transferase (fold higher),[4],~2 fold
same,Km relative to wt (fold higher),[4],~4 fold and ~3 fold
same,Km relative to catalytic mutant (fold lower),[5],~4 fold
same,Apparent Vmax relative to wt GalNAc-T4 (fold higher),[1]; LFL mutant,~2 fold
same,Kd (SPR) relative to Km (fold higher),GalNAc-T4 [7],~2 fold
same,Catalytic efficiency (Vmax/Km) relative to peptide 3 (fold higher),GalNAc-T4 wild-type [8],~1.5 fold
same,Catalytic efficiency (Vmax/Km) relative to peptide 4 (fold higher),GalNAc-T4 wild-type [8],~150 fold
same,Km relative to peptide 3 (fold lower),GalNAc-T4 wild-type [8],~1.3 fold
same,Activity relative to glycopeptides 4 and 5 (fold higher),GalNAc-T4 wild-type [8],~10 fold
same,"STD-NMR response, H2 proton of the GalNAc at Thr11",GalNAc-T4 [9]; catalytic domain bound neighboring GalNAc,50%
same,"STD-NMR response, H2 proton of the GalNAc at Thr3",GalNAc-T4 [9]; remote lectin bound GalNAc,90%
same,Kd by SPR relative to wt transferase (fold higher),[10],~6 fold
same,Km increase relative to wt GalNAc-T4,[6],~20 fold
same,Vmax decrease relative to wt GalNAc-T4,[6],~5 fold
same,UDP-GalNAc Hydrolysis %,[6],~20%
AGAGT*TPGPGAGAT*GA [compound 5],Catalytic activity (Vmax) as fraction of wt GalNAc-T4 activity,[4],1/3
same,Km relative to wt (fold higher),[4],~2 fold
same,Apparent activity and Vmax as fraction of the values for the catalytic and LFL mutants,[5],1/4
same,UDP-GalNAc Hydrolysis %,[1],~50%
same,Reduction in catalytic efficiency compared to wt GalNAc-T4,[1]; LFL mutant,~50%
GAT*GAGAGAGTTPGPG [compound 3],Km relative to wt (fold higher),[4],~2 fold
same,Km relative to wt (fold higher),[5],~2 fold
same,Kd by SPR (in words),GalNAc-T4 [11],in the mM range
same,Catalytic efficiency (Vmax/Km) relative to peptide 4 (fold higher),GalNAc-T4 wild-type [8],~100 fold
same,Km relative to peptide 4 (fold lower),GalNAc-T4 wild-type [8],~12 fold
same,Vmax relative to peptide 4 (fold higher),GalNAc-T4 wild-type [8],~8 fold
same,Activity relative to glycopeptides 4 and 5 (fold higher),GalNAc-T4 wild-type [8],~10 fold
same,Km increase relative to wt GalNAc-T4,[6],~20 fold
same,UDP-GalNAc Hydrolysis %,[6],~70%
"GATGAGAGAGTTPGPG (not fully specified (residues 3, 11); printed as GAT*GAGAGAGT*TPGPG) [diglycopeptide 6, GAT*GAGAGAGT*TPGPG]",Kd,[12],70 ± 15 µM
same,fold change of Kd against the wt transferase,[13],~6 fold
